{"source": "paper PMC5783296", "about": "(SLAS discovery : advancing life sciences R & D, 2017)", "key": {"[1]": {"biological_target": "T1, interaction between NHP2L1 and U4 5′SL (Homo sapiens, UniProt P55769)", "T1 sequence (P55769 1-128)": "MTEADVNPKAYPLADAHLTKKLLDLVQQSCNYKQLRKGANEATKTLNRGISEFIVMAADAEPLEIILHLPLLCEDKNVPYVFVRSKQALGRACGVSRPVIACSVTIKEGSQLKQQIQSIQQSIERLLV", "assay": "TR-FRET HTS assay of NHP2L1-U4 interaction", "format": "binding", "conditions": "for potency in dose response screening (IC50 ranking): dose responsive analysis, ten 1:3 dilutions, TR-FRET; for disruption of the interaction of U4 and NHP2L1: TR-FRET dose response, camptothecin derivatives"}, "U4 5′ SL [2]": {"test_system": "U4 5′ SL", "assay": "Surface plasmon resonance, immobilized U4 5′SL", "format": "binding", "conditions": "max 50μM, OneStep gradient injection, 20° C"}, "NHP2L1 U4 complex [3]": {"biological_target": "T2, NHP2L1 U4 complex (Homo sapiens, UniProt P55769)", "T2 sequence (P55769 1-128)": "T1 sequence (P55769 1-128)", "assay": "NMR of NHP2L1-U4 complex with topotecan", "format": "binding", "summary_of_the_method": "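15N-labelled NHP2L1 was premixed 1:1 with unlabelled U4 5′SL in pH 5.0 phosphate buffer (100 mM NaCl, 10% D2O, 2% DMSO-d6), with backbone assigned from HNCA/HNCACB. Chemical shift perturbations were read from 2D [15N,1H] HSQC/TROSY at 64 scans, and at 400 scans for the 1:1:20 TROSY.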"}, "NHP2L1 U4 complex [4]": {"biological_target": "T2, NHP2L1 U4 complex", "assay": "Electrophoretic gel mobility shift assay", "format": "binding", "conditions": "topotecan 0.2, 2, 20, 200 μM", "summary_of_the_method": "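Recombinant NHP2L1 (E. coli BL21(DE3), Ni-chelate then gel filtration) plus biotinylated U4 5′SL, ±test compound, 45 min at room temperature in 20 mM Tris-HCl pH 7.6, 150 mM NaCl, 0.1% Triton X-100, 2 mM DTT, 0.5 g/L tRNA. Run on 6% retardation gel, 0.5× TBE, 100 V, 60 min, then nylon transfer and chemiluminescent detection. Shifted band quantified by densitometry as % of complex without compound.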"}, "[5]": {"test_system": "pre-mRNA splicing (pTN23 reporter) in HEK293 cells", "assay": "pTN23 splicing reporter assay", "format": "cell-based, Human", "conditions": "HEK293, topotecan 250nM, 24 hours"}, "U4 5′ SL [6]": {"test_system": "U4 5′ SL", "assay": "1D NMR titration of U4 5′SL", "format": "binding", "conditions": "U4:topotecan 1:0 to 1:10", "summary_of_the_method": "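Solution NMR at pH 5.0 (100 mM NaCl, 100 mM sodium phosphate, 10% D2O, 2% DMSO-d6). U4 5′SL at 100 μM with increasing test compound, monitored by 1D and 2D [1H,1H] TOCSY (60 ms mixing) and NOESY (100 ms mixing) spectra.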"}, "NHP2L1 protein": {"biological_target": "T3, NHP2L1 protein (Homo sapiens, UniProt P55769)", "T3 sequence (P55769 1-128)": "T1 sequence (P55769 1-128)", "assay": "Surface plasmon resonance, immobilized NHP2L1", "format": "binding", "conditions": "max 50μM, OneStep gradient injection, 20° C"}, "[7]": {"biological_target": "T4, NHP2L1 (15.5K), His-tagged (UniProt P55769 1-128)", "T4 sequence": "T1 sequence (P55769 1-128)", "assay": "TR-FRET"}}, "note": "Structures can show the parent of a compound that is named as a salt.", "data": [{"molecule": "CC[C@@]1(O)C(=O)OCc2c1cc1n(c2=O)Cc2cc3cc(O)ccc3nc2-1", "note": "[10-OH-(S)-camptothecin]", "values": [{"measurement": "potency in dose response screening (IC50 ranking)", "setting": "[1]", "result": "among the most potent inhibitors"}]}, {"molecule": "CC[C@@]1(O)C(=O)OCc2c1cc1n(c2=O)Cc2cc3c(CNC)c(O)ccc3nc2-1", "note": "[N-demethyl-topotecan, N-Desmethyl topotecan]", "values": [{"measurement": "disruption of the interaction of U4 and NHP2L1", "setting": "[1]", "result": "able to disrupt the interaction of U4 and NHP2L1"}]}, {"molecule": "CCc1c2c(nc3ccc(O)cc13)-c1cc3c(c(=O)n1C2)COC(=O)[C@]3(O)CC", "note": "[SN-38]", "values": [{"measurement": "disruption of the interaction of U4 and NHP2L1", "setting": "[1]", "result": "able to disrupt the interaction of U4 and NHP2L1"}, {"measurement": "potency in dose response screening (IC50 ranking)", "setting": "[1]", "result": "among the most potent inhibitors"}]}, {"molecule": "CC[C@@]1(O)C(=O)OCc2c1cc1n(c2=O)Cc2cc3ccccc3nc2-1", "note": "[camptothecin, (S)-camptothecin]", "values": [{"measurement": "disruption of the interaction of U4 and NHP2L1", "setting": "[1]", "result": "less effective at disrupting the NHP2L1 and U4 interaction"}]}, {"molecule": "CCc1c2c(nc3ccc(OC(=O)N4CCC(N5CCCCC5)CC4)cc13)-c1cc3c(c(=O)n1C2)COC(=O)[C@]3(O)CC", "note": "[irinotecan]", "values": [{"measurement": "disruption of the interaction of U4 and NHP2L1", "setting": "[1]", "result": "less effective at disrupting the NHP2L1 and U4 interaction"}]}, {"molecule": "CC[C@@]1(O)C(=O)OCc2c1cc1n(c2=O)Cc2cc3c(CN(C)C)c(O)ccc3nc2-1", "note": "[topotecan hydrochloride]", "values": [{"measurement": "inhibition at 15 µM", "setting": "[1]; read-out: percentage of inhibition in primary screening", "result": 81.6, "unit": "%"}]}, {"molecule": "CC[C@@]1(O)C(=O)OCc2c1cc1n(c2=O)Cc2cc3c(CN(C)C)c(O)ccc3nc2-1", "note": "[topotecan, Topotecan]", "values": [{"measurement": "binding to U4 by SPR", "setting": "U4 5′ SL [2]", "result": "binds to U4 in a time-dependent manner"}, {"measurement": "direct binding to NHP2L1-U4 complex by 1D NMR", "setting": "NHP2L1 U4 complex [3]; 1D spectrum of complex", "result": "able to directly bind to the NHP2L1-U4 complex"}, {"measurement": "displacement of NHP2L1 from U4 by 2D NMR", "setting": "NHP2L1 U4 complex [3]; NHP2L1:U4:topotecan 1:1:20 (2mM topotecan)", "result": "displaces NHP2L1 from U4 only at high concentrations"}, {"measurement": "disruption of the interaction of U4 and NHP2L1", "setting": "[1]", "result": "able to disrupt the interaction of U4 and NHP2L1"}, {"measurement": "potency in dose response screening (IC50 ranking)", "setting": "[1]", "result": "among the most potent inhibitors"}, {"measurement": "inhibition of NHP2L1-U4 5′SL shift", "setting": "NHP2L1 U4 complex [4]", "result": "greater inhibition with increasing concentrations"}, {"measurement": "splicing efficiency (ratio of luciferase to β-galactosidase activities)", "setting": "[5]; p<0.001", "result": "significantly decreased splicing efficiency"}, {"measurement": "β-galactosidase activities", "setting": "[5]; p=0.4", "result": "without changing significantly β–galactosidase activities"}, {"measurement": "binding to U4 5′ SL by 1D NMR", "setting": "U4 5′ SL [6]", "result": "binding of topotecan to U4 5′ SL was confirmed"}, {"measurement": "binding to NHP2L1 by SPR", "setting": "NHP2L1 protein", "result": "markedly less binding to NHP2L1"}]}, {"molecule": "AUCGUAGCCAAUGAGGUUUAUCCGAGGCGCGAU (structured_RNA)", "note": "[Cy5-U4 5'SL]", "values": [{"measurement": "Kd", "setting": "[7]", "result": 0.68, "unit": "nM"}]}]}
